Measured values pooled from the literature.
Compare with care: the assays were run in different laboratories.
Target: Activated CDC42 kinase 1 (TNK2, Homo sapiens, UniProt Q07912)

`c1cnn2ncc(-c3ccnc(N4CCC45COC5)n3)c2c1` has a remaining binding of 74% (binding; 1 µM).
With `COc1ncc2cc3ccccc3nc2c1C#N` the remaining binding was 95% (cell-free assay, competition with immobilised ligand; 5 µM).
With `CN(C)c1nccc(-c2cnn3ncccc23)n1` the remaining binding was 100% (binding; 1 µM).
The remaining binding of `COc1cnc(Nc2cccc(S(N)(=O)=O)c2)nc1N1CCN(c2ccccc2)CC1` is reported as 97% (binding, competition with immobilised ligand; 1 µM).
With `O=C(NCCCN1CCOCC1)c1ccc(Nc2nccc(-c3cc4ccccc4s3)n2)cc1` the remaining binding was 63% (binding, competition with immobilised ligand; 1 µM).
With `COc1cc(-c2cn(C3CCc4c(F)cccc4N(CC(F)(F)F)C3=O)nn2)ccc1-n1cnc(C)c1` (stereo not shown) the remaining binding was 100% (cell-free assay, competition with immobilised ligand; 1 µM).
`C[C@@H](c1ccc(-n2cnc3c(N)ncnc32)cc1)N1CCc2nn(C)c(Cc3ccccc3)c2C1=O` has a remaining binding of 82% (binding, competition with immobilised ligand; 0.1 µM).
`O=C(Nc1c[nH]nc1C(=O)NC1CCNCC1)c1cc(F)cc(F)c1` has a remaining binding of 100% (binding, competition with immobilised ligand; 1 µM).
With `O=C(c1ccc(Nc2nccc(-c3cc4ccccc4s3)n2)cc1)N1CCC(N2CCCC2)CC1` the remaining binding was 62% (binding, competition with immobilised ligand; 1 µM).
With `CN1CC[C@H](c2c(O)cc(O)c3c(=O)cc(-c4ccccc4Cl)oc23)[C@H](O)C1` the remaining binding was 100% (cell-free assay, competition with immobilised ligand; 0.1 µM).
With `C[C@H](c1ccc(F)cc1)N(Cc1cccc(C(=O)O)c1)C(=O)c1cnc2ccccc2c1` the remaining binding was 100% (cell-free assay, competition with immobilised ligand; 1 µM).
For `CN(C)c1nccc(-c2cnc3ncccn23)n1`, the remaining binding was 99% (binding; 1 µM).
For `O=C(NC[C@@H]1[C@H]2CN(C(=O)OCc3cc(C(F)(F)F)cc(C(F)(F)F)c3)C[C@@H]12)c1ccc2[nH]nnc2c1`, the remaining binding was 100% (cell-free assay, competition with immobilised ligand; 1 µM).
The remaining binding of `CCN(CC)Cc1cc(Nc2ccnc3cc(Cl)ccc23)ccc1O` is reported as 89% (cell-free assay, competition with immobilised ligand; 0.1 µM).
The remaining binding of `c1cncc(-c2cccc(Nc3nccc(NC4CCCCC4)n3)c2)c1` is reported as 43% (binding, competition with immobilised ligand; 10 µM).
With `Cc1c(C(=O)O)cc(-c2ccc(C3CCNCC3)cc2)c2ccc(-c3ccc(C(F)(F)F)cc3)cc12` the remaining binding was 100% (binding, competition with immobilised ligand; 1 µM).
For `CS(=O)(=O)CCNCc1ccc(-c2ccc3ncnc(Nc4ccc(OCc5cccc(F)c5)c(Cl)c4)c3c2)o1`, the remaining binding was 100% (cell-free assay, competition with immobilised ligand; 0.1 µM).
`c1ccc(N2CCN(Cc3nc4ccccc4[nH]3)CC2)nc1` has a remaining binding of 100% (binding, competition with immobilised ligand; 1 µM).
The remaining binding of `Cc1c(-c2ccccc2)oc2c(C(=O)OCCN3CCCCC3)cccc2c1=O` is reported as 100% (cell-free assay, competition with immobilised ligand; 0.1 µM).
With `Cc1nc(Cc2cccc(C(F)(F)F)c2)sc1-c1ccc(C(N)=O)nc1` the remaining binding was 100% (cell-free assay, competition with immobilised ligand; 1 µM).
With `N[C@H]1CCN(c2nccc(-c3cnn4ncccc34)n2)C1` the remaining binding was 77% (binding; 1 µM).
`Nc1ncc2c(n1)-c1c([nH]c3ccc(C#CC4CC4)cc13)CCCC2` has a remaining binding of 100% (binding, competition with immobilised ligand; 1 µM).
The remaining binding of `CNC(=O)c1cc(Oc2ccc(NC(=O)Nc3ccc(Cl)c(C(F)(F)F)c3)cc2)ccn1` is reported as 100% (cell-free assay, competition with immobilised ligand; 0.1 µM).
For `C[C@H]1CCN(c2nccc(-c3cnn4ncccc34)n2)C1`, the remaining binding was 100% (binding; 1 µM).
`COc1cc2ncnc(Nc3ccc(F)c(Cl)c3)c2cc1OCCCN1CCOCC1` gave a remaining binding of 100% (cell-free assay, competition with immobilised ligand; 0.1 µM).
For `CN([C@@H]1CCc2c(CC(=O)O)c3ccccc3n2C1)S(=O)(=O)c1ccc(F)cc1`, the remaining binding was 100% (cell-free assay, competition with immobilised ligand; 1 µM).
The remaining binding of `Cc1nc(Nc2ncc(C(=O)Nc3c(C)cccc3Cl)s2)cc(N2CCN(CCO)CC2)n1` is reported as 4% (cell-free assay, competition with immobilised ligand; 0.1 µM).
The remaining binding of `O=C(c1ccc(Nc2ncc(Cl)c(-c3ccc(Cl)s3)n2)cc1)N1CCC(N2CCCC2)CC1` is reported as 44% (binding, competition with immobilised ligand; 1 µM).
`Cc1c(NC(=O)c2cc(C(N)=O)nc3cc(F)ccc23)c(C(F)(F)F)nn1Cc1ccc(C#N)cc1` gave a remaining binding of 71% (cell-free assay, competition with immobilised ligand; 1 µM).
`Cc1cnn2ncc(-c3ccnc(N(C)C)n3)c2c1` gave a remaining binding of 100% (binding; 1 µM).
`COC(=O)Nc1nc2cc(C(=O)c3ccccc3)ccc2[nH]1` has a remaining binding of 100% (cell-free assay, competition with immobilised ligand; 0.1 µM).
